Assay results from ChEMBL document CHEMBL3352487, “Synthesis, antibacterial activity, and biological evaluation of formyl hydroxyamino derivatives as novel potent peptide deformylase inhibitors against drug-resistant bacteria” (Eur J Med Chem, 2014).
Converted amounts (≈) assume the structure as drawn.

How the values were obtained:
[1] = system: Staphylococcus aureus; assay: Antimicrobial activity against Staphylococcus aureus ATCC 33591 in septicemia mouse model administered intragastrically measured after 14 days; type: functional; settings: ATCC 33591, po, 336 h
[2] = system: Staphylococcus aureus; assay: Antimicrobial activity against Staphylococcus aureus ATCC 33591 in septicemia mouse model assessed as mortality of host at 20 mg/kg administered intragastrically measured after 14 days relative to control; type: functional; settings: ATCC 33591, po, 336 h, route intragastric
Method in brief: (§1)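 Septicemia model: outbred mice inoculated i.p. with a 90–100% lethal dose (5 × 10^6 CFU/mL) in 0.5 mL brain heart infusion broth with 5% mucin. Drug in 20% DMSO given intragastrically after infection at 5, 10 or 20 mg/kg, 0.1 mL. Six mice per dose; cumulative mortality over 14 days; ED50 derived.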

[3] = system: Staphylococcus aureus; assay: Antimicrobial activity against Staphylococcus aureus ATCC 33591 in septicemia mouse model assessed as mortality of host at 10 mg/kg administered intragastrically measured after 14 days relative to control; type: functional; settings: ATCC 33591, po, 336 h, route intragastric; method in brief: as §1
[4] = system: Staphylococcus aureus; assay: Antimicrobial activity against Staphylococcus aureus ATCC 33591 in septicemia mouse model assessed as mortality of host at 5 mg/kg administered intragastrically measured after 14 days relative to control; type: functional; settings: ATCC 33591, po, 336 h, route intragastric; method in brief: as §1
[5] = system: Staphylococcus epidermidis; assay: Antimicrobial activity against Staphylococcus epidermidis after 24 hrs by broth microdilution method; type: functional
Method in brief: (§2)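 Broth microdilution following NCCLS M7-A4; ATCC strains and clinical isolates from a provincial hospital.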

[6] = system: Escherichia coli; assay: Antimicrobial activity against Escherichia coli isolate 1 after 24 hrs by broth microdilution method; type: functional; settings: isolate 1, 24 h; method in brief: as §2
[7] = system: Escherichia coli; assay: Antimicrobial activity against Escherichia coli isolate 2 after 24 hrs by broth microdilution method; type: functional; settings: isolate 2, 24 h; method in brief: as §2
[8] = Fraction unbound in CD1 mouse plasma at 2 uM by equilibrium dialysis; type: ADME, cell-free
Method in brief: (§3)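 Pooled CD-1 mouse plasma spiked to 2 µM final, equilibrium dialysis in triplicate against 100 mM PBS pH 7.4, 4 h at 37 °C with rotation; matrix-matched samples acetonitrile-precipitated, LC-MS/MS with internal standards. Unbound = free/total ×100; recovery = (free+total)/pre-dialysis ×100.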

[9] = Protein binding in CD1 mouse plasma at 2 uM by equilibrium dialysis; type: ADME, cell-free; settings: read-out: PPB (converted)
[10] = Drug recovery in CD1 mouse plasma at 2 uM by equilibrium dialysis; type: ADME, cell-free; settings: read-out: Drug recovery; method in brief: as §3
[11] = biological target: T1, hERG (KCNH2) (Homo sapiens, UniProt Q12809); assay: Inhibition of human ERG at 1 uM
[12] = system: Staphylococcus aureus; assay: Antimicrobial activity against Staphylococcus aureus after 24 hrs by broth microdilution method; type: functional; method in brief: as §2
[13] = system: Staphylococcus aureus; assay: Antimicrobial activity against methicillin-susceptible Staphylococcus aureus after 24 hrs by broth microdilution method; type: functional; method in brief: as §2
[14] = system: Staphylococcus aureus; assay: Antimicrobial activity against methicillin-resistant Staphylococcus aureus after 24 hrs by broth microdilution method; type: functional
Method in brief: (§4)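 Broth microdilution following NCCLS M7-A4, using ATCC strains and clinical isolates from a provincial hospital.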

[15] = system: Staphylococcus aureus; assay: Antimicrobial activity against Staphylococcus aureus OXFORD after 24 hrs by broth microdilution method; type: functional; method in brief: as §4
[16] = system: Staphylococcus aureus; assay: Antimicrobial activity against Staphylococcus aureus WCUH29 after 24 hrs by broth microdilution method; type: functional; settings: WCUH29, 24 h; method in brief: as §2
[17] = system: Enterococcus faecalis; assay: Antimicrobial activity against Enterococcus faecalis Isolate 1 after 24 hrs by broth microdilution method; type: functional; settings: Isolate 1, 24 h; method in brief: as §2
[18] = system: Enterococcus faecium; assay: Antimicrobial activity against Enterococcus faecium X7501 after 24 hrs by broth microdilution method; type: functional; settings: X7501, 24 h; method in brief: as §2
[19] = system: Haemophilus influenzae; assay: Antimicrobial activity against Haemophilus influenzae Q1 after 24 hrs by broth microdilution method; type: functional; settings: Q1, 24 h; method in brief: as §2
[20] = system: Haemophilus influenzae; assay: Antimicrobial activity against Haemophilus influenzae H128 after 24 hrs by broth microdilution method; type: functional; settings: H128, 24 h; method in brief: as §2
[21] = system: Haemophilus influenzae; assay: Antimicrobial activity against AcrA-deficient Haemophilus influenzae H128 after 24 hrs by broth microdilution method; type: functional; settings: H128, 24 h; method in brief: as §2
[22] = system: Moraxella catarrhalis; assay: Antimicrobial activity against Moraxella catarrhalis 1502 after 24 hrs by broth microdilution method; type: functional; settings: Moraxella catarrhalis, 1502, 24 h; method in brief: as §2
[23] = system: Streptococcus pneumoniae; assay: Antimicrobial activity against Streptococcus pneumoniae 1629 after 24 hrs by broth microdilution method; type: functional; settings: Streptococcus pneumoniae, 1629, 24 h; method in brief: as §2
[24] = system: Streptococcus pneumoniae; assay: Antimicrobial activity against Streptococcus pneumoniae N1387 after 24 hrs by broth microdilution method; type: functional; settings: N1387, 24 h; method in brief: as §2
[25] = system: Streptococcus pneumoniae; assay: Antimicrobial activity against Streptococcus pneumoniae ERY2 after 24 hrs by broth microdilution method; type: functional; settings: ERY2, 24 h; method in brief: as §2
[26] = system: Escherichia coli; assay: Antimicrobial activity against Escherichia coli isolate 3 after 24 hrs by broth microdilution method; type: functional; settings: isolate 3, 24 h; method in brief: as §2
[27] = system: Streptococcus pyogenes; assay: Antimicrobial activity against Streptococcus pyogenes 1307006P after 24 hrs by broth microdilution method; type: functional; method in brief: as §2
[28] = system: Streptococcus pyogenes; assay: Antimicrobial activity against Streptococcus pyogenes 1308007P after 24 hrs by broth microdilution method; type: functional; method in brief: as §2
[29] = Half life in Sprague-Dawley rat at 5 mg/kg, iv; type: ADME, organism-based; set-up: dose 5 mg/kg, route intravenous; settings: in vivo
[30] = Mean residence time (0 to t) in Sprague-Dawley rat at 5 mg/kg, iv; type: ADME, organism-based; set-up: dose 5 mg/kg, route intravenous; settings: in vivo
[31] = AUC (0 to t) in Sprague-Dawley rat at 5 mg/kg, iv; type: ADME, organism-based; set-up: dose 5 mg/kg, route intravenous; settings: plasma
[32] = AUC (0 to infinity) in Sprague-Dawley rat at 5 mg/kg, iv; type: ADME, organism-based; set-up: time infinity, dose 5 mg/kg, route intravenous; settings: plasma
[33] = Clearance in Sprague-Dawley rat at 5 mg/kg, iv; type: ADME, organism-based; set-up: dose 5 mg/kg, route intravenous; settings: in vivo
[34] = Volume of distribution at steady state in Sprague-Dawley rat at 5 mg/kg, iv; type: ADME, organism-based; set-up: dose 5 mg/kg, route intravenous; settings: in vivo, read-out: Vdss
[35] = Cmax in Sprague-Dawley rat at 25 mg/kg, po; type: ADME, organism-based; set-up: dose 25 mg/kg, route oral; settings: in vivo
[36] = Tmax in Sprague-Dawley rat at 25 mg/kg, po; type: ADME, organism-based; set-up: dose 25 mg/kg, route oral; settings: in vivo
[37] = Half life in Sprague-Dawley rat at 25 mg/kg, po; type: ADME, organism-based; set-up: dose 25 mg/kg, route oral; settings: in vivo
[38] = AUC (0 to t) in Sprague-Dawley rat at 25 mg/kg, po; type: ADME, organism-based; set-up: dose 25 mg/kg, route oral; settings: plasma
[39] = AUC (0 to infinity) in Sprague-Dawley rat at 25 mg/kg, po; type: ADME, organism-based; set-up: dose 25 mg/kg, route oral, time infinity; settings: plasma
[40] = Mean residence time (0 to t) in Sprague-Dawley rat at 25 mg/kg, po; type: ADME, organism-based; set-up: dose 25 mg/kg, route oral; settings: in vivo
[41] = Oral bioavailability in Sprague-Dawley rat at 25 mg/kg; type: ADME, organism-based; settings: in vivo
[42] = biological target: T1, hERG (KCNH2); assay: Inhibition of human ERG at 10 uM

T1 sequence (Q12809 whole entry): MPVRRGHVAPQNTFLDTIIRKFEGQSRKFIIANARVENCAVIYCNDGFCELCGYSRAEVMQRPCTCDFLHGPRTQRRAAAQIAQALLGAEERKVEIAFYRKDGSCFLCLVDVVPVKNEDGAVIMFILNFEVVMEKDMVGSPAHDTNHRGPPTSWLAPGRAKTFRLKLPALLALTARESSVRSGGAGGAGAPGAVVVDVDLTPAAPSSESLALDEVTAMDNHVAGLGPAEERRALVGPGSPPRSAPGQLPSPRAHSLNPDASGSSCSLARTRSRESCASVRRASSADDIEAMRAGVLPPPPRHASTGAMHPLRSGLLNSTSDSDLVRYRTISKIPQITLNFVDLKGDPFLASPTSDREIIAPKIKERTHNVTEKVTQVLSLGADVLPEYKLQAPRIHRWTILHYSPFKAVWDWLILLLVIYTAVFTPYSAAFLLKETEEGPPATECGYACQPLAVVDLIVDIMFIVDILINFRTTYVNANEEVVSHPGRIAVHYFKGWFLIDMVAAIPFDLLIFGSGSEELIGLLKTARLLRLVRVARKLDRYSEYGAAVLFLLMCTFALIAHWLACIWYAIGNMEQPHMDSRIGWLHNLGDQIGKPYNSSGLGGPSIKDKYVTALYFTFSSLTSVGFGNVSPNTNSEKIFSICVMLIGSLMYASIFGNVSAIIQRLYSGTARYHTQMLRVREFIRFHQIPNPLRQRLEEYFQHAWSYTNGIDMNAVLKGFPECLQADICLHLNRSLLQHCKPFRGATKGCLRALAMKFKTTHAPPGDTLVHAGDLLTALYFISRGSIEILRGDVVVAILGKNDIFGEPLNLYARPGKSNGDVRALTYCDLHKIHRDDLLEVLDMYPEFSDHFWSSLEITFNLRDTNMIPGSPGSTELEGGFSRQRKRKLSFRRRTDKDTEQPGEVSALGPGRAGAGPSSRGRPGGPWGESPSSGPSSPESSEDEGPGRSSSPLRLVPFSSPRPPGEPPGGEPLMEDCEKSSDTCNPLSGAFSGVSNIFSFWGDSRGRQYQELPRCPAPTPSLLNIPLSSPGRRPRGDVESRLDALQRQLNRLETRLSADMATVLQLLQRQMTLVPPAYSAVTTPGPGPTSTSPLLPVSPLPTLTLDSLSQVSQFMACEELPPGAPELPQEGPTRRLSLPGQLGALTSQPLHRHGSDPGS

## CC(=O)NC[C@H]1CN(c2ccc(N3CCOCC3)c(F)c2)C(=O)O1 [LINEZOLID]
[1]
  ED50: 11.9 mg/kg
[2]
  mortality at 20 mg/kg: 16%
[3]
  mortality at 10 mg/kg: 66%
[4]
  mortality at 5 mg/kg: 83%
[5]
  MIC: 0.5 µg/mL (≈ 1.48 µM)
[6]
  MIC: > 64 µg/mL
[7]
  MIC: > 64 µg/mL

## C=C1C[C@@H](C(=O)Nc2ncc(C)s2)N(C(=O)[C@H](CCCC)CN(O)C=O)C1
[1]
  ED50: 19.6 mg/kg
[2]
  mortality at 20 mg/kg: 50%
[3]
  mortality at 10 mg/kg: 66%
[4]
  mortality at 5 mg/kg: 83%
[8]
  fraction unbound at 2 µM: 0.01
[9]
  fraction unbound at 2 µM: 0.01
[10]
  recovery at 2 µM: 93.7%
[11]
  inhibition at 1 µM: -0.35%
[12]
  MIC: 0.25 µg/mL (≈ 0.634 µM)
[13]
  MIC: 0.5 µg/mL (≈ 1.27 µM)
[14]
  MIC: 0.0312 µg/mL (≈ 0.0791 µM)
[5]
  MIC: 0.0625 µg/mL (≈ 0.158 µM)
[6]
  MIC: 64 µg/mL (≈ 162 µM)
[7]
  MIC: 32 µg/mL (≈ 81.1 µM)
[15]
  MIC: 0.5 µg/mL (≈ 1.27 µM)
[16]
  MIC: 0.125 µg/mL (≈ 0.317 µM)
[17]
  MIC: 4 µg/mL (≈ 10.1 µM)
[18]
  MIC: 2 µg/mL (≈ 5.07 µM)
[19]
  MIC: 4 µg/mL (≈ 10.1 µM)
[20]
  MIC: 4 µg/mL (≈ 10.1 µM)
[21]
  MIC: ≤ 0.06 µg/mL
[22]
  MIC: ≤ 0.06 µg/mL
[23]
  MIC: 2 µg/mL (≈ 5.07 µM)
[24]
  MIC: 1 µg/mL (≈ 2.53 µM)
[25]
  MIC: 2 µg/mL (≈ 5.07 µM)
[26]
  MIC: 64 µg/mL (≈ 162 µM)
[27]
  MIC: 2 µg/mL (≈ 5.07 µM)
[28]
  MIC: 2 µg/mL (≈ 5.07 µM)
[29]
  half-life: 3.21 h
[30]
  MRT last: 2.03 h
[31]
  AUC(0-t): 19800 ng·h/mL
[32]
  AUC(0-inf): 19800 ng·h/mL
[33]
  clearance: 4.83 mL/min/kg
[34]
  Vd: 0.571 L/kg
[35]
  Cmax: 15700 ng/mL
[36]
  Tmax: 0.688 h
[37]
  half-life: 3.02 h
[38]
  AUC(0-t): 58100 ng·h/mL
[39]
  AUC(0-inf): 58300 ng·h/mL
[40]
  MRT last: 3.41 h
[41]
  bioavailability: 58.9%
[42]
  inhibition at 10 µM: -2.98%
